Assay results: ChEMBL document CHEMBL1126824, “Discovery of a novel class of potent HIV-1 protease inhibitors containing the (R)-(hydroxyethyl)urea isostere” (J Med Chem, 1993)

Key:
[1] = molecular target: T1, Human immunodeficiency virus type 1 protease (Human immunodeficiency virus 1, UniProt Q72874); experiment: Inhibition of HIV-1 Protease.
Method in brief: (§1)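 Continuous fluorometric HIV-1 protease assay. Substrate 2-(aminobenzoyl)-Thr-Ile-Nle-Phe(p-NO₂)-Gln-ArgNH₂ (Km = 37 μM). MVT-101 (Ac-Thr-Ile-Nle[CH₂NH]Nle-Gln-ArgNH₂) served as positive control. IC₅₀ values were determined from inhibition of substrate cleavage; compounds giving under 50% inhibition at 10 μM were flagged.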

CEM (Homo sapiens) = experiment: Toxic dose required for 50% in uninfected cells
[2] = molecular target: Human immunodeficiency virus type 1 protease (Human immunodeficiency virus 1) (UniProt Q72874); experiment: Inhibition of HIV-1 Protease; set-up: concentration or dose not given beside the values; details: concentration not given here
Method in brief: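 Continuous fluorometric cleavage of 2-(aminobenzoyl)-Thr-Ile-Nle-Phe(p-NO2)-Gln-ArgNH2 (Km = 37 μM); IC50 determined, with MVT-101 (Ac-Thr-Ile-Nle[CH2NH]Nle-Gln-ArgNH2) as positive control.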

[3] = molecular target: T1, Human immunodeficiency virus type 1 protease; experiment: Compounds were tested for their concentration to inhibit the HIV-1 Protease; method in brief: as §1

Structure (SMILES)	IC50 [1] [nM]	other results
C[C@@H](c1ccccc1)N(C[C@@H](O)[C@H](Cc1ccccc1)NC(=O)[C@H](CC(N)=O)NC(=O)OCc1ccccc1)C(=O)NC(C)(C)C	5100	–
CC(C)(C)NC(=O)N(Cc1ccncc1)C[C@@H](O)[C@H](Cc1ccccc1)NC(=O)[C@H](CC(N)=O)NC(=O)OCc1ccccc1	105	–
CC(C)CN(C[C@@H](O)[C@H](Cc1ccccc1)NC(=O)[C@H](CC(N)=O)NC(=O)c1ccc2ccccc2n1)C(=O)NC(C)(C)C [TELINAVIR]	6	TD50 (CEM (Homo sapiens)): 50 µM
CCNC(=O)N(CC(C)C)C[C@@H](O)[C@H](Cc1ccccc1)NC(=O)[C@H](CC(N)=O)NC(=O)OCc1ccccc1	330	–
CCCCNC(=O)N(CC(C)C)C[C@@H](O)[C@H](Cc1ccccc1)NC(=O)[C@H](CC(N)=O)NC(=O)c1ccc2ccccc2n1	126	–
CC(C)(C)NC(=O)N(CC1CCCCC1)C[C@@H](O)[C@H](Cc1ccccc1)NC(=O)[C@H](CC(N)=O)NC(=O)OCc1ccccc1	29	–
CCCCNC(=O)N(CC(C)C)C[C@@H](O)[C@H](Cc1ccccc1)NC(=O)[C@H](CC(N)=O)NC(=O)OCc1ccccc1	940	–
CCCNC(=O)N(CC(C)C)C[C@@H](O)[C@H](Cc1ccccc1)NC(=O)[C@H](CC(N)=O)NC(=O)OCc1ccccc1	518	–
CC(C)CN(C[C@H](O)[C@H](Cc1ccccc1)NC(=O)[C@H](CC(N)=O)NC(=O)c1ccc2ccccc2n1)C(=O)NC(C)(C)C	10000	–
CC(C)(C)NC(=O)N(Cc1ccncc1)C[C@@H](O)[C@H](Cc1ccccc1)NC(=O)[C@H](CC(N)=O)NC(=O)c1ccc2ccccc2n1	19	TD50 (CEM (Homo sapiens)): 300 µM
CNC(=O)N(C)C[C@@H](O)[C@H](Cc1ccccc1)NC(=O)[C@H](CC(N)=O)NC(=O)OCc1ccccc1	–	inhibition [2]: < 50%
CC(C)(C)NC(=O)N(Cc1ccccc1)C[C@@H](O)[C@H](Cc1ccccc1)NC(=O)[C@H](CC(N)=O)NC(=O)OCc1ccccc1	19	–
CC(C)CCN(C[C@@H](O)[C@H](Cc1ccccc1)NC(=O)[C@H](CC(N)=O)NC(=O)OCc1ccccc1)C(=O)NC(C)(C)C	13	–
CCCCNC(=O)N(CC(C)C)C[C@H](O)[C@H](Cc1ccccc1)NC(=O)[C@H](CC(N)=O)NC(=O)OCc1ccccc1	–	inhibition [2]: < 50%
CC(C)CN(C[C@@H](O)[C@H](Cc1ccccc1)NC(=O)[C@H](CC(N)=O)NC(=O)OCc1ccccc1)C(=O)NC(C)C	260	–
CNC(=O)N(CC(C)C)C[C@@H](O)[C@H](Cc1ccccc1)NC(=O)[C@H](CC(N)=O)NC(=O)OCc1ccccc1	–	IC50 [3]: 1500 nM
CC(C)CN(C[C@H](O)[C@H](Cc1ccccc1)NC(=O)[C@H](CC(N)=O)NC(=O)OCc1ccccc1)C(=O)NC(C)(C)C	54000	–
C[C@H](c1ccccc1)N(C[C@@H](O)[C@H](Cc1ccccc1)NC(=O)[C@H](CC(N)=O)NC(=O)OCc1ccccc1)C(=O)NC(C)(C)C	6500	–
CC(C)CCN(C[C@@H](O)[C@H](Cc1ccccc1)NC(=O)[C@H](CC(N)=O)NC(=O)c1ccc2ccccc2n1)C(=O)NC(C)(C)C	3	TD50 (CEM (Homo sapiens)): 50 µM
CCCC[C@@H](CN[C@@H](CCCC)C(=O)N[C@@H](CCC(N)=O)C(=O)N[C@@H](CCCNC(=N)N)C(N)=O)NC(=O)[C@@H](NC(=O)[C@@H](NC(C)=O)[C@@H](C)O)[C@@H](C)CC	1900	–
CNC(=O)N(C)C[C@H](O)[C@H](Cc1ccccc1)NC(=O)[C@H](CC(N)=O)NC(=O)OCc1ccccc1	–	inhibition [2]: < 50%
CCCCNC(=O)N(C)C[C@@H](O)[C@H](Cc1ccccc1)NC(=O)[C@H](CC(N)=O)NC(=O)OCc1ccccc1	–	inhibition [2]: < 50%
CC(C)(C)NC(=O)N(Cc1ccccc1)C[C@@H](O)[C@H](Cc1ccccc1)NC(=O)[C@H](CC(N)=O)NC(=O)c1ccc2ccccc2n1	3	TD50 (CEM (Homo sapiens)): 700 µM
CC(C)CN(C[C@@H](O)[C@H](Cc1ccccc1)NC(=O)[C@H](CC(N)=O)NC(=O)OCc1ccccc1)C(=O)NC(C)(C)C	35	–
CNC(=O)N(CC(C)C)C[C@H](O)[C@H](Cc1ccccc1)NC(=O)[C@H](CC(N)=O)NC(=O)OCc1ccccc1	–	inhibition [2]: < 50%
CC(C)(C)NC(=O)N(CC1CCCCC1)C[C@@H](O)[C@H](Cc1ccccc1)NC(=O)[C@H](CC(N)=O)NC(=O)c1ccc2ccccc2n1	5	–
CCCCNC(=O)N(C)C[C@H](O)[C@H](Cc1ccccc1)NC(=O)[C@H](CC(N)=O)NC(=O)OCc1ccccc1	–	inhibition [2]: < 50%
